Measurements from ChEMBL document CHEMBL1135597, “A thymidine phosphorylase-stable analogue of BVDU with significant antiviral activity” (J Med Chem, 2002).
Values after ≈ are worked out from the molar mass of the structure shown.

Tests used:
Vaccinia virus = assay: Inhibitory activity against vaccinia virus (VV) replication in E6SM cell cultures of human embryonic skin-muscle; format: functional, organism-based; details: Orthopoxvirus vaccinia
Outline: (§1)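 Confluent human embryonic skin-muscle (E6SM) cell cultures were infected with 100 CCID50 of virus. After 1 h adsorption, residual virus was removed and cultures were incubated with test compound at varying concentrations […]. Cytopathicity was scored once complete in infected control cultures. EC50 is the concentration that inhibits virus-induced cytopathicity by 50%.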

[1] = Inhibitory activity against TK-deficient HSV-1 (KOS) replication in E6SM cell cultures of human embryonic skin-muscle; format: functional, cell-based; details: Human alphaherpesvirus 1, E6SM; outline: as §1
Human alphaherpesvirus 1 [2] = assay: Inhibitory activity against HSV-1 (F) replication in E6SM cell cultures of human embryonic skin-muscle; format: functional, organism-based; details: Human alphaherpesvirus 1, E6SM; outline: as §1
[3] = test system: Vesicular stomatitis virus; assay: Inhibitory activity against vesicular stomatitis virus (VSV) replication in E6SM cell cultures of human embryonic skin-muscle; format: functional, organism-based; outline: as §1
[4] = Inhibitory activity against HSV-1 (KOS) replication in E6SM cell cultures of human embryonic skin-muscle; format: functional, cell-based; details: Human alphaherpesvirus 1, E6SM; outline: as §1
Human alphaherpesvirus 1 [5] = assay: Inhibitory activity against HSV-1 (McIntyre) replication in E6SM cell cultures of human embryonic skin-muscle; format: functional, organism-based; details: Human alphaherpesvirus 1, E6SM; outline: as §1
E6SM = assay: […] in E6SM cell cultures of human embryonic skin-muscle; format: functional

SMILES: O=c1[nH]c(=O)n([C@@H]2CO[C@H](CO)C2)cc1/C=C/Br
- EC50 (Vaccinia virus): > 400 µg/mL
- EC50 [1]: > 400 µg/mL
- EC50 (Human alphaherpesvirus 1 [2]): 1.9 µg/mL (≈ 5.99 µM)
- EC50 [3]: > 400 µg/mL
- EC50 [4]: 2.6 µg/mL (≈ 8.2 µM)
- EC50 (Human alphaherpesvirus 1 [5]): 9.6 µg/mL (≈ 30.3 µM)
- MCC (E6SM): > 400 µg/mL

SMILES: Nc1nc2c(ncn2COCCO)c(=O)[nH]1 [ACYCLOVIR]
- EC50 (Vaccinia virus): > 400 µg/mL
- EC50 [1]: 48 µg/mL (≈ 213 µM)
- EC50 (Human alphaherpesvirus 1 [2]): 0.077 µg/mL (≈ 0.342 µM)
- EC50 [3]: > 400 µg/mL
- EC50 [4]: 0.077 µg/mL (≈ 0.342 µM)
- EC50 (Human alphaherpesvirus 1 [5]): 0.077 µg/mL (≈ 0.342 µM)
- MCC (E6SM): > 400 µg/mL

SMILES: O=c1[nH]c(=O)n([C@H]2C[C@H](O)[C@@H](CO)O2)cc1/C=C/Br [BRIVUDINE]
- EC50 (Vaccinia virus): 1.9 µg/mL (≈ 5.7 µM)
- EC50 [1]: 240 µg/mL (≈ 720 µM)
- EC50 (Human alphaherpesvirus 1 [2]): 0.026 µg/mL (≈ 0.078 µM)
- EC50 [3]: > 400 µg/mL
- EC50 [4]: 0.026 µg/mL (≈ 0.078 µM)
- EC50 (Human alphaherpesvirus 1 [5]): 0.026 µg/mL (≈ 0.078 µM)
- MCC (E6SM): > 400 µg/mL

SMILES: Nc1nc2c(ncn2COC(CO)CO)c(=O)[nH]1 [GANCICLOVIR]
- EC50 (Vaccinia virus): > 100 µg/mL
- EC50 [1]: 2.4 µg/mL (≈ 9.4 µM)
- EC50 (Human alphaherpesvirus 1 [2]): 0.019 µg/mL (≈ 0.0744 µM)
- EC50 [3]: > 100 µg/mL
- EC50 [4]: 0.019 µg/mL (≈ 0.0744 µM)
- EC50 (Human alphaherpesvirus 1 [5]): 0.019 µg/mL (≈ 0.0744 µM)
- MCC (E6SM): > 100 µg/mL

SMILES: NC(=O)c1ncn([C@@H]2O[C@H](CO)[C@@H](O)[C@H]2O)n1 [RIBAVIRIN]
- EC50 (Vaccinia virus): 240 µg/mL (≈ 983 µM)
- EC50 [1]: 240 µg/mL (≈ 983 µM)
- EC50 (Human alphaherpesvirus 1 [2]): 48 µg/mL (≈ 197 µM)
- EC50 [3]: > 400 µg/mL
- EC50 [4]: 48 µg/mL (≈ 197 µM)
- EC50 (Human alphaherpesvirus 1 [5]): 240 µg/mL (≈ 983 µM)
- MCC (E6SM): > 400 µg/mL
